# Assay results gathered from unrelated publications.
# Each line is one published result; the experiments were not run side by side.
# Observed: cell growth or viability
Structure (SMILES),cell line,assay,setting,endpoint,value
COc1ccc(NC(=O)c2c(Nc3ccccc3)sc(C#N)c2NC(=O)CNc2ccc(OC)c(OC)c2)cc1,HepG2,SRB,"1 µM, 48 h",viability,83.7%
COc1cc(Nc2nccc(-c3cnn4nc(OC)ccc34)n2)cc(C(F)(F)F)c1,HEC-1B,ATP luminescence,,IC50,> 3 µM
COc1ccc(NC(=O)c2c(Nc3ccccc3)sc(C(=O)NN=Cc3ccc(C)cc3)c2NC(C)=O)cc1,HepG2,SRB,"1 nM, 48 h",viability,100%
COc1cc(N2CCC(N3CCN(C)CC3)CC2)ccc1Nc1ncc(Cl)c(Nc2ccccc2P(C)(C)=O)n1,NCI-H292,ATP luminescence,72 h,GI50,2.76 µM
CCCCCCCCCCCCNC(=S)NCCCC[C@H](NC(=O)OCc1ccccc1)C(=O)N[C@@H](C)C(=O)N[C@@H](CCCNC(=N)N)C(N)=O,HEK-293T,MTT,72 h,EC50,102 to 121 µM
COc1ccc(NC(=O)c2c(Nc3ccccc3)sc(C#N)c2NC(=O)CNc2ccc(O)cc2)cc1,HepG2,SRB,"100 µM, 48 h",viability,53.9%
Cc1cc(Nc2ccc(C(=O)N/N=C/c3ccnc(Cl)c3)cc2)c2cccc(O)c2n1,Huh-7,MTT,20 µM,inhibition,32.9%
CCOC(=O)c1ccc(NC(=O)C2=C3C(=Nc4ccccc43)NC2=O)cc1,HepG2,MTT,"6.25 µM, 24 h",viability,90.2%
COc1ccc(NC(=O)c2c(Nc3ccccc3)sc(C(=O)NN=Cc3ccccc3)c2NC(C)=O)cc1,HepG2,SRB,"10 µM, 48 h",viability,65.3%
CCOC(=O)c1ccc(-n2c(C)cc(/C=C/c3ccc(OCC)cc3)c(C#N)c2=O)cc1,HepG2,MTT,"3.125 µM, 24 h",viability,100%
CC(C)C[C@H](NC(=O)[C@H](Cc1ccccc1)NC(=O)c1cnccn1)B(O)O,HEC-1B,ATP luminescence,,IC50,0.0096 µM
Cc1cc(Nc2ccc(C(=O)N/N=C/c3nc4ccccc4[nH]3)cc2)c2cccc(O)c2n1,Huh-7,MTT,20 µM,inhibition,33%
CCOC(=O)c1ccc(N2C(N)=C(C#N)C3(C(=O)Nc4ccccc43)C(C#N)=C2O)cc1 (stereo not shown),HepG2,MTT,"1.56 µM, 24 h",viability,94.2%
CCCCCCCCCCCCNC(=S)NCCCC[C@H](NS(C)(=O)=O)C(=O)N[C@H](C)C(=O)N[C@@H](CCCNC(=N)N)C(=O)N1CCOCC1,HEK-293T,MTT,72 h,EC50,> 100 µM
COc1ccc(NC(=O)c2c(Nc3ccccc3)sc(C#N)c2NC(=O)CNc2ccccc2)cc1,HepG2,SRB,"1 nM, 48 h",viability,102%
CCOC(=O)Cc1sc(NCc2ncccn2)nc1-c1ccccn1,Huh-7,,,CC50,> 40 µM
COc1ccc(/C=N/NC(=O)c2ccc(Nc3cc(C)nc4c(O)cccc34)cc2)cc1O,Huh-7,MTT,20 µM,inhibition,30.2%
C=CC(=O)Nc1cccc(Nc2nc(Nc3ccc(OCCOC)cc3)ncc2F)c1,Ramos,,48 h,GI50,9.2 µM
COc1cc2c(Nc3ccc(Br)cc3F)ncnc2cc1OCC1CCN(C)CC1,NCI-H292,ATP luminescence,72 h,GI50,1.14 µM
Cc1cc(Nc2ccc(C(=O)N/N=C/c3ccncc3)cc2)c2cccc(O)c2n1,Huh-7,MTT,20 µM,inhibition,76.9%
c1ccc(-c2csc(NCc3ncccn3)n2)nc1,Huh-7,,,CC50,> 40 µM
COc1ccc(NC(=O)c2c(Nc3ccccc3)sc(C#N)c2NC(=O)CNc2ccccc2[N+](=O)[O-])cc1,HepG2,SRB,"10 µM, 48 h",viability,84.6%
Cc1cc(Nc2ccc(C(=O)N/N=C/c3cccc(Oc4ccccc4)c3)cc2)c2cccc(O)c2n1,Huh-7,MTT,20 µM,inhibition,61%
COc1ccc(NC(=O)c2c(Nc3ccccc3)sc(C#N)c2NC(=O)CNc2ccccc2Cl)cc1,HepG2,SRB,"10 nM, 48 h",viability,88.3%
CCOC(=O)c1ccc(-n2c(C)cc(C)c(C#N)c2=O)cc1,HepG2,MTT,"50 µM, 24 h",viability,51.2%
COc1ccc(NC(=O)c2c(Nc3ccccc3)sc(C#N)c2NC(=O)CNc2ccc([N+](=O)[O-])cc2)cc1,HepG2,SRB,"1 µM, 48 h",viability,68.4%
CCOC(=O)c1ccc(-n2c(C)cc(/C=C/c3ccc(OC)cc3)c(C#N)c2=O)cc1,HepG2,MTT,"25 µM, 24 h",viability,72.6%
CC(=O)Oc1ccc(/C=N/NC(=O)c2ccc(Nc3cc(C)nc4c(O)cccc34)cc2)cc1,Huh-7,MTT,20 µM,inhibition,31.2%
CCCCCCCCCCCCNC(=S)NCCCC[C@H](NS(C)(=O)=O)C(=O)N[C@@H](C)C(=O)N[C@@H](CCCNC(=N)N)C(N)=O,HEK-293T,MTT,72 h,EC50,~100 µM
Cc1cc(Nc2ccc(C(=O)N/N=C/C3CCCCC3)cc2)c2cccc(O)c2n1,Huh-7,MTT,20 µM,inhibition,41.1%
C=CC(=O)Nc1cc(-n2c(=O)ccc3cnc4ccc(-c5ccc(NS(C)(=O)=O)cc5)cc4c32)ccc1C,Ramos,,48 h,GI50,1.8 µM
